Assay results taken from publication PMC4301737 (Journal of molecular biology, 2009).
Like-named read-outs stand apart in the source and are kept apart here.

Experiments:
BpeGReg [1] = assay: Ligand binding kinetics and affinity of BpeGReg; design: species or system Bordetella pertussis; settings: 25°C, 100 mM NaPi, pH 7.5
In short: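 His-tagged protein purified by Co2+-affinity, used at 2–5 µM. O2 kon by flash photolysis at 436 or 414 nm with 64–1024 µM O2. O2 koff by stopped-flow at 436 nm, oxy protein mixed with 1 mM dithionite. CO kon by photolysis at 419 nm with 30–480 µM CO. CO koff: 3.5 µM CO-bound protein (20 µM CO) displaced by 500 µM NO at 423 nm. NO kon by photolysis at 435 nm with 15–60 µM NO. Rates taken from linear kobs-versus-ligand plots over ≥4 concentrations.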

[2] = target: sperm-whale myoglobin (SWMb); settings: ref Springer et al.[23], cited from earlier work
BpeGReg [3] = assay: Enzymatic diguanylate cyclase assay; assay type: biochemical, Bordetella pertussis
HemAT-Bs = settings: ref Zhang et al.[22], cited from earlier work

O=O [O2, oxygen]
O2 koff (BpeGReg [1]): 4.5 s⁻¹ | Kd (BpeGReg [1]; read-out: O2 Kd): 640 nM | Kd ([2]; read-out: O2 Kd): 880 nM | O2 koff [2]: 15 s⁻¹ | drop in activity in the absence of O2 (BpeGReg [3]; 5 µM BpeGReg in air (Fe(II)O2) vs anaerobic (Fe(II)), 500 µM GTP, PDE-coupled): 13 fold | rate of O2-bound BpeGReg relative to unliganded ferrous form (BpeGReg [3]; PDE-coupled assay): 10 times | initial rate of c-di-GMP production by O2-bound BpeGReg (BpeGReg [3]; PDE-coupled assay, 500 µM GTP): 2.5 min⁻¹ | c-di-GMP production by liganded state of BpeGReg (BpeGReg [3]; compared to the unliganded, CO- and NO-bound forms, HPLC-MS and TLC): highest amount of c-di-GMP per mole of protein

[C-]#[O+] [CO, carbon-monoxide]
CO koff (BpeGReg [1]): 0.056 s⁻¹ | Kd ([2]; read-out: CO Kd): 37 nM | CO koff [2]: 0.019 s⁻¹ | Kd (HemAT-Bs; read-out: CO Kd): 200 nM | CO koff (HemAT-Bs): 0.067 s⁻¹

Nc1nc2c(ncn2[C@@H]2O[C@@H]3COP(=O)(O)O[C@H]4[C@@H](O)[C@H](n5cnc6c(=O)[nH]c(N)nc65)O[C@@H]4COP(=O)(O)O[C@H]3[C@H]2O)c(=O)[nH]1 [c-di-GMP, bis-(3’–5’)-cyclic diguanosine monophosphate]
effect on BpeGReg-catalyzed reaction (BpeGReg [3]; 20 µM c-di-GMP added at start, 1 µM oxy-BpeGReg, 500 µM GTP): strongly inhibited
